# Compound activity deposited in PubChem by Johns Hopkins Ion Channel Center.
# Compounds with a hit are over-represented: about 3.8% of the library has one in this group of screens.
# KCNK9 block = human KCNK9 channel inhibition | Q9NPC2 | HEK293 KCNK9, FluxOR thallium flux fluorescence; stronger effect = lower value | B-score at 10 µM | hit rate 1.2% among 310,000 | AID 488922;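 active = ratio B-score over 3 SD below the library mean, with starting fluorescence within 5 SD of its mean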;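 also: negative B-score means less thallium flux so channel inhibition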
# KCNQ1 block = inhibitors of human KCNQ1 potassium channel | P51787 | CHO-K1 KCNQ1, FluxOR thallium flux fluorescence; stronger effect = higher value | B-score at 10 µM | hit rate 1.3% among 310,000;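 active = compounds whose thallium flux B-score, printed positive for inhibition, exceeds three library SD while starting fluorescence stays within three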;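 also: channel opened by potassium depolarization with thallium stimulus after 20 min compound exposure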
# Kir21 inh = inhibitors of mouse Kir2.1 inward-rectifier potassium channel; B-score at 10 µM; HEK293-Kir2.1, FluxOR thallium flux fluorescence; stronger effect = lower value; AID 1672; hit rate 0.85% among 310,000; P35561;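 active = fluorescence ratio B-score at or below minus 3 SD of library scores, with starting-brightness B-score within 2 SD, cut at about -4.2 in these data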;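 also: channel flux triggered by added potassium and thallium sulfate stimulus; B-score of peak minus minimum fluorescence over baseline after thallium stimulus; more negative B-score means stronger Kir2.1 block with less thallium influx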
# hERG protect = hERG (human) protection from proarrhythmic block; CHO-hERG, FluxOR thallium flux, dofetilide IC70 present; activation (rescue from dofetilide block), less the hit threshold, % at 10 µM; hit rate 0.51% among 310,000; AID 1511;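 active = activation above the mean of controls blocked by dofetilide plus 5 SD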;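 also: thallium influx through hERG after potassium depolarization seen as dye fluorescence rise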
# Target sequence (Q12809 whole entry, looked up): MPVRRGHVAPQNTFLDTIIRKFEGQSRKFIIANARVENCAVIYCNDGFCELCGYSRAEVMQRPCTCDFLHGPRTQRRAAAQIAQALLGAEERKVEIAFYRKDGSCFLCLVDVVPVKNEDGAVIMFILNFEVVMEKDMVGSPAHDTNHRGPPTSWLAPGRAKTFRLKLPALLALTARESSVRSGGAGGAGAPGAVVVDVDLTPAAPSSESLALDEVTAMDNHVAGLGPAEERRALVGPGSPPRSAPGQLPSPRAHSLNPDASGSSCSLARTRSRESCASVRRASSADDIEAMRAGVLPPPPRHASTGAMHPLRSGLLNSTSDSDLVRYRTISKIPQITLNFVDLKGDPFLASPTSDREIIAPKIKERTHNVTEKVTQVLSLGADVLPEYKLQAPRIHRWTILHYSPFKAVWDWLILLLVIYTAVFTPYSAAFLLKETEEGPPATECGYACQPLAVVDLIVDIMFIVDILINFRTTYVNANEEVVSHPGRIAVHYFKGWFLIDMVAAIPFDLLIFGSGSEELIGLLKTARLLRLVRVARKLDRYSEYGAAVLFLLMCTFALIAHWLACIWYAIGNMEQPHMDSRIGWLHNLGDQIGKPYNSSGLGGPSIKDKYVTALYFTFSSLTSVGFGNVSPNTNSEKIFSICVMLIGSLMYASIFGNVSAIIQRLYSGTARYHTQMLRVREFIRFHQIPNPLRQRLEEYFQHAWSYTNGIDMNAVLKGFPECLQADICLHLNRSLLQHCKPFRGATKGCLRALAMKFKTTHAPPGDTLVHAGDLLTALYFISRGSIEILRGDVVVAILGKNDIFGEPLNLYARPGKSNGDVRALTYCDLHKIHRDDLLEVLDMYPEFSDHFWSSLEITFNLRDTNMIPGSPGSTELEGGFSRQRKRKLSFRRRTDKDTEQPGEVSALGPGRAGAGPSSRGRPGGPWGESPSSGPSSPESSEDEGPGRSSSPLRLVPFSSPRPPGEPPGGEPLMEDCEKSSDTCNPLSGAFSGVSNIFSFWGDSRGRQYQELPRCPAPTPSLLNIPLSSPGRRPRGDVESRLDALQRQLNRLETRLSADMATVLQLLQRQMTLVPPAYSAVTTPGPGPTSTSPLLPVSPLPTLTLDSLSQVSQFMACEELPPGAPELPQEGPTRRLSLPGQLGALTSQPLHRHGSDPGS
# KCNK3 block = human KCNK3 channel inhibition, primary screen. O14649. CHO-KCNK3 thallium flux, FluxOR fluorescence; stronger effect = lower value. B-score at 10 µM. hit rate 0.84% among 340,000;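 active = B-score under library mean minus 4 SD, starting fluorescence ratio at most library mean plus 5 SD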;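 also: more negative B-score means stronger inhibition of thallium flux through KCNK3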
# KCNQ1 pot = potentiates or activates the human KCNQ1 potassium channel; P51787; CHO-K1 KCNQ1, thallium flux FluxOR fluorescence; stronger effect = higher value; B-score at 10 µM; hit rate 0.35% among 310,000; AID 2648;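 active = fluorescence ratio B-score, a plate-corrected score, at least three library SD, with initial intensity B-score within 5 SD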
#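 Assay system: CHO-K1 cells stably expressing KCNQ1. Medium: assay buffer for compound exposure, DMSO matched across wells. Timing: 37 °C overnight plating, 90-min dark dye load, 20-min compound pretreatment. Signal: kinetic FluxOR fluorescence, 10 s baseline plus 110 s post-stimulus.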
# Numbers without * were called inactive; i = inactive; · = no result shown.
SMILES,KCNK9 block,KCNQ1 block,Kir21 inh,hERG protect,KCNK3 block,KCNQ1 pot
Cc1cccc(NC(=S)NNC(=O)c2csc3c2CCC(C)C3)c1 (stereo not given),i,i,-1.3,-1,i,20*
O=c1c2ccccc2nc(-c2cccc(Cl)c2)n1O,i,i,0.46,23*,i,13*
CC(=O)Nc1cc2c(c([N+](=O)[O-])c1C)C(C)(C)CC2(C)C,·,·,·,·,i,·
CCOc1ccc(-n2c(SCC(=O)Nc3ccc4c(c3)OCO4)nc3ccccc3c2=O)cc1,i,i,-1,-7,i,i
COc1cc(C(=O)OC2CC3CCC2(C)C3(C)C)ccc1OC(C)=O (stereo not given),i,i,0.62,-12,i,i
Cc1nn(-c2ccccc2)c(C)c1/C=N/NC(=O)CSc1nnc(SCc2ccccc2Cl)s1,i,6*,0.73,-13,i,i
CCCC[C@H](CN(N=O)[C@@H](Cc1ccccc1)CN(C)N=O)N(CCc1ccccc1)N=O,i,6*,0,-5,i,i
Cc1ccc2nc3c(cc(C(=O)NCc4ccco4)c(=N)n3C3CCCC3)c(=O)n2c1,i,8*,-2.1,-26,i,i
O=[N+]([O-])c1cccc(-c2ccc(C(=S)N3CCOCC3)o2)c1,i,i,2.2,-8,i,i
Cc1ccc(C(=O)NC(C)c2ccc(F)cc2)cc1 (stereo not given),i,i,-3.5,-4,i,i
O=C(CC(c1ccccc1)c1ccccc1O)NCCc1ccccc1 (stereo not given),i,i,-1,-8,i,i
COc1cc(/C=C2\SC(=S)NC2=O)ccc1OS(=O)(=O)c1ccccc1,i,i,0.04,-12,·,26*
CC(C)c1cc(CN2C(C)COCC2C)cc(C(C)C)c1O (stereo not given),·,·,·,·,i,·
C=CC[C@H](CC(=O)N[C@H](CO)Cc1ccccc1)C(=O)N[C@@H](COC(=O)[C@H](CC=C)CC(=O)OC(C)(C)C)Cc1c[nH]c2ccccc12,·,·,·,·,i,·
CCOCCCNC(=O)CN1C(=O)C(CC)Oc2ccccc21 (stereo not given),i,i,-0.13,0,i,i
OC(CNCc1ccc(F)cc1)(c1ccccc1)c1ccc(F)cc1 (stereo not given),i,i,-6.5*,-9,i,i
Cc1ccccc1NS(=O)(=O)c1cc(C(=O)Nc2ccccc2-c2ccccc2)ccc1Cl,-7.2*,i,-1.3,-5,i,i
Cc1ccc(C(C)C)c(OCCCNCc2cccnc2)c1,i,i,-5.7*,-7,i,i
O=C(Nc1ccc(F)cc1F)NC1CCN(Cc2c(F)cccc2Cl)CC1,i,i,-0.11,-4,i,i
CC1=CS(=O)(=O)CC1Sc1ncn[nH]1 (stereo not given),i,i,-0.57,4.7*,i,i
CCCCC[C@H]1CN(Cc2ccccc2)C(=O)[C@@H]1CC(=O)NCc1ccccc1,i,i,0.55,-10,i,i
Cc1nc2ccc(NC(=O)c3ccc(Cl)c([N+](=O)[O-])c3)cc2s1,i,i,-0.18,-2,i,i
Cc1ccccc1C(=O)Nc1nc(=S)ss1,i,i,-0.05,20*,i,9*
COc1cc(/C=C2/SC(=S)NC2=O)ccc1OS(=O)(=O)c1ccc(C)cc1,i,i,-1.9,-12,i,48*
CN1CCC(NCCC(c2ccc(F)cc2)c2ccc(Cl)cc2)CC1 (stereo not given),i,i,-6.7*,-9,i,i
SMILES,KCNK9 block,KCNQ1 block,Kir21 inh,hERG protect,KCNK3 block,KCNQ1 pot
Cc1occc1C(=O)/C(C#N)=C/c1ccc(O)c(Br)c1,i,11*,-1.2,-25,i,i
C=CCn1c(SCc2ccc(C(=O)O)cc2)nc2sc(C)c(C)c2c1=O,i,i,3.1,8.2*,i,16*
O=[N+]([O-])c1cc([N+](=O)[O-])c(Oc2ccccc2F)cc1NN1CCCCC1,i,i,0.34,-15,i,i
OC1(c2ccc(Cl)cc2)CN(c2ccccc2)C2=[N+]1CCS2 (stereo not given),i,6*,-0.97,-14,i,i
CCOc1ccc(-n2c(-c3ccccc3)c[n+]3c2CCCCC3)cc1,i,8*,-0.63,-17,i,i
COc1cccc(NC(=O)c2cc3cccc(OC)c3o/c2=N\O)c1,i,7*,-1.6,-9,·,i
O=C(NC(=S)N1CCN(c2nc(-c3ccccc3)cs2)CC1)c1cncc(Br)c1,i,i,-0.57,89*,i,56*
COC(=O)c1cc2sccc2n1Cc1nc(-c2ccc(OC)cc2)oc1C,i,i,0.37,-12,i,i
C[C@H](NS(=O)(=O)c1ccc(Cl)cc1)C(=O)OCC(=O)NCCc1ccc(S(N)(=O)=O)cc1,·,·,·,·,i,·
CC(C)(C)C(=O)N(Cc1ccc(Cl)cc1)c1cnccn1,i,i,-1.1,-2,i,i
NNC(=O)c1ccc(OCC2CC(c3ccc(Cl)cc3)=NO2)cc1 (stereo not given),i,i,0.17,-4,i,i
CN1CC(=O)N(CC(=O)Nc2ccc(Cl)c(C(F)(F)F)c2)C1=O,i,i,0.25,4.6*,i,i
CCn1c(CSc2nnc(-c3ccoc3C)n2C)nc2cc(S(=O)(=O)N(C)C)ccc21,i,i,0.11,32*,i,i
CCn1c(C)[n+](Cc2ccccc2)c2ccc(Cl)cc21,i,i,0,-12,i,i
CC(C)C[C@@H](CO)NS(=O)(=O)c1c(F)cccc1F,·,·,·,·,i,·
CCOc1ccc(S(=O)(=O)NCCC(=O)N2CC(C)OC(C)C2)cc1 (stereo not given),i,i,0.83,-8,i,i
Nc1nc(NCCc2ccccc2)nc(NCc2ccccc2)c1[N+](=O)[O-],i,i,0.33,-11,i,i
O=C1NC(=O)C(=Cc2ccccc2[N+](=O)[O-])S1,·,·,·,·,i,·
COCCCNCCCCOc1ccccc1-c1ccccc1,i,i,-4.5*,-5,i,i
Clc1ccc(SCc2cc(Cl)nc(-c3ccccc3)n2)cc1,-6.7*,i,-0.7,-7,i,i
Cc1ccc(C(=O)CC(=O)c2ccccc2)cc1,i,i,0.88,-6,i,i
Cc1c(Cc2ccccc2)c(=O)oc2cc(OCC(=O)NC(Cc3ccc(Cl)cc3)C(=O)O)ccc12 (stereo not given),-7.3*,i,0.09,-11,i,i
CCCn1c(CN2CCN(C(=O)OCC)CC2)nc2cc(NC(=O)CC)ccc21,i,i,0.53,-9,i,i
